Assay results of several laboratories.
Protocols differ between the studies behind these lines.
MAOB: Amine oxidase [flavin-containing] B (MAOB, Homo sapiens, UniProt P27338)

target | observed | action | method | tested at | quantity | value | SMILES
MAOB | enzyme activity | inhibitor |  | 1 µM | inhibition | 87% | O=C(Nc1ccc(Cl)c(F)c1)c1ccc2c(c1)C(=O)NC2=O
GUK1 (Homo sapiens, UniProt Q16774) | enzyme activity | substrate |  |  | Km | 14.9 µM | Nc1nc2c(ncn2[C@@H]2O[C@H](COP(=O)(O)O)[C@@H](O)[C@H]2O)c(=O)[nH]1
MAOB | enzyme activity | inhibitor |  | 1 µM | inhibition | 87.2% | C#CCN[C@@H]1CCc2ccccc21
Beta-1 adrenergic receptor (ADRB1, Homo sapiens, UniProt P08588) | ligand displacement |  | radioligand | 10 µM | inhibition | < 50% | NC/C(=C\F)COc1cccc(Cn2c(=S)[nH]c(=O)c3[nH]cnc32)c1
MAOB | enzyme activity | inhibitor |  | 1 µM | inhibition | 89.3% | O=C(Nc1cc(Cl)cc(Cl)c1)c1ccc2c(c1)C(=O)NC2=O
Serine/threonine-protein kinase N1 (PKN1, Homo sapiens, UniProt Q16512) | enzyme activity | inhibitor |  | 0.2 µM | inhibition | 38.5% | C#Cc1cc(-c2cc(Nc3nc(N[C@@H](C)c4ccc(F)cn4)ncc3Cl)n[nH]2)ccc1C=O
Ribosomal protein S6 kinase alpha-6, N-terminal kinase domain (RPS6KA6, Homo sapiens, UniProt Q9UK32) | cell-free assay |  |  | 0.1 µM | remaining signal | 78% | C1=C/COCc2cc(ccc2OCCN2CCCC2)Nc2nccc(n2)-c2cccc(c2)COC/1
Serine/threonine-protein kinase NLK (NLK, Homo sapiens, UniProt Q9UBE8) | binding |  | competition with immobilised ligand | 0.5 µM | remaining binding | 92% | CCCCC(=O)Nc1ccc(-c2ccc3ncn(CCC)c(=O)c3c2)cn1
Tyrosine-protein kinase HCK (HCK, Homo sapiens, UniProt P08631) | binding |  |  | 1 µM | remaining binding | 108% | COc1ccc2oc(-c3ccc4nc(N)oc4c3)c/c(=N\c3ccccc3NC(=O)CCN)c2c1
NUAK family SNF1-like kinase 2 (NUAK2, Homo sapiens, UniProt Q9H093) | binding |  | competition with immobilised ligand | 1 µM | remaining binding | 45% | C[C@]1(O)CCCN(c2nc(Nc3ccc(S(=O)(=O)N[C@H]4CC[C@H](CN5CCN(c6ccc(C7CCC(=O)NC7=O)cc6F)CC5)CC4)cc3F)ncc2C(F)(F)F)C1 (stereo partly drawn)
MAOB | enzyme activity | inhibitor |  | 1 µM | inhibition | < 5% | COc1cccc(NC(=O)c2ccc3c(c2)C(=O)NC3=O)c1
Caspase-1 (Casp1, Mus musculus, UniProt P29452) | enzyme activity | inhibitor |  |  | kinact/KI | 4.27e+06 M⁻¹ s⁻¹ | C[C@H](NC(=O)C(=O)Nc1ccccc1C(C)(C)C)C(=O)N[C@@H](CC(=O)O)C(=O)COc1c(F)c(F)cc(F)c1F
